Rows were chosen to be rich in hits. Some 5.7% of all compounds tested hit in one or more screens of this group.
T cruzi inh: blocks replication of Trypanosoma cruzi | T. cruzi beta-gal in NIH3T3, luminescence, 90 h | inhibition, % (no concentration beside the values) | 300,000 tested, 1.4% active | AID 1885;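 active means mean inhibition across valid replicates above about 55%, limit read from the data; inconclusive means mean below that limit but half or more replicates reach it; inactive means mean below it, under half of replicates reach it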;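 further: signal also drops with host cell toxicity which is not excluded here; 0% = plate median of DMSO wells and 100% = zero luminescence signal; higher percent means less beta-gal luminescence so fewer parasites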
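Read-out: Parasite load inhibition, % | Test system: Mouse NIH/3T3 fibroblasts infected with β-gal-expressing T. cruzi Tulahuen C4 | Amount: 5,000 cells/well | Medium: DMEM, 2% fetal bovine serum | Signal: GalScreen β-gal luminescence, detergent lysis, 60 min | Timing: 3 h attach, ≥90 h co-culture | Also added: Tulahuen C4 trypomastigotes, 5000/well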
SKKanGAS inh: inhibitors of SKKanGAS S. pyogenes growth in kanamycin (SK-promoter or general growth effect); BacTiter-Glo, 6 h; inhibition, % at 7.5 µM; 300,000 tested, 1.3% active; AID 1662;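 active means mean replicate score, as percent of positive control median, at least 50; inconclusive means mean below 50 but one replicate at or above 50; inactive means mean and every replicate below 50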;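 further: strain carries kanamycin resistance gene driven by streptokinase promoter and grows in 40 µg/ml kanamycin; loss of luminescence reflects streptokinase promoter inhibition or plain growth inhibition; 0% = median of DMSO wells and 100% = positive control at its reference dose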
CSC inhib: blocks cancer stem cells; inhibition, % at 7.5 µM; AID 2717; 300,000 tested, 1.1% active; cancer stem cell-like cells viability, luminescence; in the data active means inhibition above about 75%; inconclusive means no clear call, values can overlap the other calls; tested in HMLE shEcad cells
Beta apoptosis: blocks beta cell apoptosis | INS-1E cytokine-induced death, ATP luminescence, 48 h; percent of positive-control rescue, neutral wells zero | protection from apoptosis, % (test concentration not listed) | 300,000 tested, 0.8% active | AID 435005;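 active means Every replicate reaches about 75%, or at least half do and their mean reaches it too, limit read from the data; inconclusive means At least half of replicates reach the limit but their mean does not; inactive means Under half of replicates reach the limit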;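 further: 0% = cytokine-treated negative control wells and 100% = positive control rescue; higher means more ATP so stronger rescue from cytokine killing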
Mdm2 MdmX PPI: disrupts the human Mdm2-MdmX interaction; O15151+Q00987; SaOS-2 split-luciferase Mdm2/MdmX complementation, luminescence; inhibition, % at 8 µM; 330,000 tested, 3% active;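 active means inhibition of at least 50% at 8 µM in the primary screen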
Target sequence (O15151 whole entry, looked up): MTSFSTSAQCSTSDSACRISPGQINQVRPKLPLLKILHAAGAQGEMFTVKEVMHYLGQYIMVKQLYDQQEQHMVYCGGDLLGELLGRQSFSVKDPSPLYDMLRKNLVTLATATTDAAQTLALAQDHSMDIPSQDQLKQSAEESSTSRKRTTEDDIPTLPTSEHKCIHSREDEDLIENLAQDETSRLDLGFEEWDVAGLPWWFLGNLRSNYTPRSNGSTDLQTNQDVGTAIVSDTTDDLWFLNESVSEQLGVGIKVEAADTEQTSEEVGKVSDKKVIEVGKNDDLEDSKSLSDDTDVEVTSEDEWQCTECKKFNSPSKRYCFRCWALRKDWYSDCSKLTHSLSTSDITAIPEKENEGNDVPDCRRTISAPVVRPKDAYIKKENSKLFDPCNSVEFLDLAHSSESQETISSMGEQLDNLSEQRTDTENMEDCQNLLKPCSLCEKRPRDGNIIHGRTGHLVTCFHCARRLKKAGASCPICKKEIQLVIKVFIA
Target sequence (Q00987 whole entry, looked up): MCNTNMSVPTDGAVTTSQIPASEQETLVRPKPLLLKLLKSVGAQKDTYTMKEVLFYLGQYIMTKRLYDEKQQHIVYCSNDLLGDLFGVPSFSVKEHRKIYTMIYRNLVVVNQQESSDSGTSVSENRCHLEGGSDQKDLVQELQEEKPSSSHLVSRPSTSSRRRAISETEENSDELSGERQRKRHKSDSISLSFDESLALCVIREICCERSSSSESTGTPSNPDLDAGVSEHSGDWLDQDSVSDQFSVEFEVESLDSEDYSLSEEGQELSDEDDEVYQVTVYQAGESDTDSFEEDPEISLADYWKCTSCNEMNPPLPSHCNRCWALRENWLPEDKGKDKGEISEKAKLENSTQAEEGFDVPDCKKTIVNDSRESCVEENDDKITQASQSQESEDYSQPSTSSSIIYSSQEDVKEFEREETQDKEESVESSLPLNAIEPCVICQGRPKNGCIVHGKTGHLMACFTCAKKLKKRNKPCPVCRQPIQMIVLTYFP
Calb FLC: affects C. albicans growth with fluconazole. C. albicans CaCi-2 + fluconazole, Alamar Blue growth, 48 h. growth inhibition, % (no concentration beside the values). 300,000 tested, 0.57% active. AID 1979;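 active means growth inhibition above about 58% in most replicates, limit read from the data, passing the limit was not always enough; inconclusive means exactly half the replicates above a set limit; inactive means most replicates below a set limit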;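 further: all wells also contain fluconazole at 8 µg/ml as a sub-toxic cotreatment; 0% = median of DMSO wells and 100% = median of geldanamycin control wells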
* marks the source's active call; other numbers are inactive results; u = inconclusive; x = no result given; ! = a repeat was not active.

SMILES	T cruzi inh	SKKanGAS inh	CSC inhib	Beta apoptosis	Mdm2 MdmX PPI	Calb FLC
COC(=O)c1sc(N2C(=O)C(O)=C(C(=O)c3ccc(C)o3)C2c2cc(OC)ccc2OC)nc1C (configuration not stated)	-1	1	7	1	26	68
O=C(Nc1nc(-c2cc3ccccc3o2)cs1)c1ccc(S(=O)(=O)N2CCCC2)cc1	66*	14	18	72	28	4
N#CC(C#N)=C1C=CC=CN1/C(=C\c1ccco1)C(=O)c1ccc(-c2ccccc2)cc1	x	x	75*	16	x	x
Cc1ccc(C=Nc2ccc(N(C)C)cc2)o1	61*	6	15	44	16	2
COc1cc(/C=N/n2nnnc2N)cc(Cl)c1OC	-10	-2	-2	-8	5	-1
CCOC(=O)c1[nH]cnc1C(=O)Nc1ccc(Cl)cc1	-5	-1	6	-8	1	47
CSc1nnc2c3ccccc3n(Cc3ccccc3)c2n1	-13	1	-5	5	44	-6
Cc1cccc(NC(=O)c2ccc([N+](=O)[O-])s2)n1	65*	0	-14	11	2	-1
Cn1c(=O)c2c(SCC(=O)N3CCOCC3)nc(-c3ccccc3F)nc2n(C)c1=O	18	61*	-12	x	32	0
Cc1cccc(NC(=S)N/N=C/c2c[nH]c3ccccc23)c1	10	8	79*	19	44	5
Cc1ccccc1CSCC(=O)Nc1ccccc1Br	14	15	-5	-5	12	4
O=C1CN(C(=O)COC(=O)c2ccccc2Br)c2ccccc2N1	x	x	5	-1	7	x
O=C(CC1NC(=S)NC1=O)c1ccc(Cl)cc1 (configuration not stated)	-11	0	-3	2	-20	-3
O=C(O)c1ccc(S(=O)(=O)N2CCCc3ccccc32)cc1	5	6	5	3	10	20
CN1CCN(NC(=O)Nc2ccc(F)cc2)CC1	17	3	-4	-9	14	u
CC1(C)CC(=O)C2=C(C1)OC1=C(C(=O)CC(C)(C)C1)C2c1cc([N+](=O)[O-])cc([N+](=O)[O-])c1O	-3	18	-6	x	31	91*
Cc1nn(Cc2cccc(Oc3ccccc3)c2)c(C)c1NC(=O)NC12CC3CC(CC(C3)C1)C2	57*	25	18	12	22	-5
O=C(CNC(=O)c1ccc(Cl)cc1)NCC(F)(F)F	-12	3	-1	-3	14	4
Nc1nonc1-c1nc2ccccc2n1CC(=O)N/N=C\c1ccc(-c2ccc(Cl)cc2)o1	-3	99*	-3	-8	29	-33
COc1ccc2[nH]c(C)c(CCN(Cc3cccs3)C(=S)Nc3ccc(F)cc3)c2c1	55*	14	3	19	8	0
CCOc1cc(N2CCOCC2)c(OCC)cc1NC(=O)CN1CCC(Cc2ccccc2)CC1	62*	-1	84*	-4	13	10
Cc1cc(Nc2nc(Cl)c(Cl)cc2Cl)n(-c2ccccc2)n1	10	-5	99*	-7	34	-7
Cc1cc(Br)c(NC(=O)CSc2n[nH]c(N)n2)c(Br)c1	x	x	3	-3	5	x
CCOC(=O)/C(=C\c1ccc(Cl)cc1)c1nc2sc(C)c(C)c2c(=O)[nH]1	-2	43	118*	-26	38	30
CC(NC(=S)NC1CCC(C(C)(C)C)CC1)c1ccccc1 (configuration not stated)	u	81*	30	28	21	-26
SMILES	T cruzi inh	SKKanGAS inh	CSC inhib	Beta apoptosis	Mdm2 MdmX PPI	Calb FLC
CC(C)(C)C1CCc2sc(C(=O)NNC(=O)CCl)cc2C1 (configuration not stated)	67*	-4	x	x	x	3
Fc1cccc(COc2ccccc2CNc2ccccc2)c1	-12	-8	22	1	x	9
CCN(CC)S(=O)(=O)c1cccc(C(=O)/C=C2/N(C)c3ccccc3C2(C)C)c1	57*	13	41	28	2	6
CNCc1ccccc1Sc1cccc(O)c1	-9	1	x	-3	-6	-5
Nc1c(C(=O)NCCc2ccc(Cl)cc2)sc2ccc(S(=O)(=O)N3CCCCC3)cc12	59*	42	58	21	38	-11
CCOc1ccccc1NC(=O)CSc1nc2nc(-c3cccs3)cc(C(F)(F)F)c2c(=O)[nH]1	-10	30	54	1	4	5
Cc1cnn(-c2cc(N/N=C/c3ccccc3)ncn2)c1	-11	-3	-7	3	5	-14
COC(=O)N/N=C/c1ccc([N+](=O)[O-])o1	55*	4	-14	1	15	10
O/N=C/c1ccnc(SCc2ccccc2)n1	x	-2	16	x	4	5
Cc1c(-c2cc(C(=O)O)c3ccccc3n2)cnn1C	-12	2	17	2	-29	-2
CC(C)(C)CC(=O)NCCc1csc(-c2ccccc2)n1	61*	-22	-10	-4	-33	-4
CC(C)=CCCC(C)CN1CCC(n2nccc2NC(=O)C2CCCC2)CC1 (configuration not stated)	51	48	-11	x	47	-8
COc1ccc(/C=N/NC(=O)c2cc(O)c(O)c(O)c2)cc1Cn1cc([N+](=O)[O-])cn1	-16	-2	x	x	x	97*
Cc1ccc(-c2nc(-c3cccnc3)no2)c(C)c1	3	-5	-6	-1	-167	95*
Cc1cc(N/N=C/c2ccc3c(c2)OCO3)nc2ccccc12	15	4	20	-3	-111	-8
O=Cc1cc(N=Nc2ccccc2Cl)ccc1O	2	78*	-4	-6	0	86*
C[C@@H]1CCC(=O)N(CC[C@H](Sc2ccc(Br)cc2)c2ccccc2)CC1	x	x	97*	11	21	x
Cc1cc(C)c2c(N)c(-c3nnc(SCc4ccc(Cl)cc4)n3C)sc2n1	12	23	7	-2	-13	-1
COc1ccc(OC)c(-n2c(=S)[nH]c3c(sc(=S)n3-c3ccccc3)c2=O)c1	-1	3	-10	2	12	6
CC(C)Oc1cccc(C(=O)C2CCCN(Cc3ccc(Oc4ncccn4)cc3)C2)c1 (configuration not stated)	66*	7	5	-3	-24	-10
Cc1cc(C)c(C)c(S(=O)(=O)ON2C(=O)c3ccccc3C2=O)c1C	8	-7	x	x	12	101*
CCCCc1ccc(S(=O)(=O)Nc2nnc(C)s2)cc1	-7	4	2	4	15	33
CC(C)(C)C(=O)Nc1cc2c3c(c1)CCC(=O)N3CCC2	-2	0	6	-4	-7	-7

High-throughput results (PubChem)
